Measurements from ChEMBL document CHEMBL1125458, “3-O-alkylascorbic acids as free radical quenchers. 3. Protective effect on coronary occlusion-reperfusion induced arrhythmias in anesthetized rats” (1992).

Key:
Rattus norvegicus [1] = assay: Effect (10 mg/kg, iv) on coronary reperfusion-induced arrhythmias was assessed in anesthetized rats.(Intervals of ventricular tachycardia (VT)+ventricular fibrillation (VF) within 600 s.; format: functional, Cardiac ventricle
Rattus norvegicus [2] = species: Rattus norvegicus; assay: Inhibition of lipid peroxidation in rat liver microsomes.; format: functional; design: concentration or dose not given beside the values; details: dose or concentration not given here
Method in brief: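 Wistar rat liver microsomes (2.0 mg protein) in 83.5 mM KCl, 37.2 mM Tris-HCl pH 7.4 with 1 mM ADP, 10 µM FeCl3, 0.02 mM NADPH; compound added in DMF, tested at 10^-5 M. 37 °C, 20 min. Malondialdehyde measured by thiobarbituric acid method, A532; % inhibition, mean ± SD, n = 3–6.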

Rattus norvegicus [3] = species: Rattus norvegicus; assay: Inhibitory effect on production of active oxygen species by rat peritoneal exudate macrophages; format: functional; design: concentration or dose not given beside the values
Method in brief: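 Peritoneal exudate macrophages harvested 3 days after ip liquid paraffin (male Wistar rats), >90% viable. Assay: 125 mM sodium phosphate pH 6.5, 0.08 mM EDTA, 1.2 U LDH, 0.32 mM NADH, (2–3) × 10^6 cells, compound in DMF, 1 × 10^-4 M. Started with NADH.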

Rattus norvegicus [4] = assay: Effect (30 mg/kg, iv) on coronary reperfusion-induced arrhythmias was assessed in anesthetized rats.(Intervals of ventricular tachycardia (VT)+ventricular fibrillation (VF) within 600 s.; format: functional, Cardiac ventricle
Rattus norvegicus [5] = assay: Effect (10 mg/kg, iv) on coronary reperfusion-induced arrhythmias was assessed in anesthetized rats.(Intervals of ventricular tachycardia (VT)+ventricular fibrillation (VF) within 600 s; format: functional, Cardiac ventricle
Rattus norvegicus [6] = assay: Effect (30 mg/kg, po) on coronary reperfusion-induced arrhythmias was assessed in anesthetized rats.(Intervals of ventricular tachycardia (VT)+ventricular fibrillation (VF) within 600 s.; format: functional, Cardiac ventricle
Method in brief: (§1)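 Male Wistar rats (350–450 g) dosed orally 1 h before occlusion, then anesthetized with pentobarbital (60 mg/kg ip) and ventilated. LAD ligated 5 min, reperfused 10 min; VT plus VF durations summed within 600 s. Mean ± SE, n = 5–10; line 2 value is the minimum effective dose.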

Rattus norvegicus [7] = assay: Effect (10 mg/kg, po) on coronary reperfusion-induced arrhythmias was assessed in anesthetized rats.(Intervals of ventricular tachycardia (VT)+ventricular fibrillation (VF) within 600 s.; format: functional, Cardiac ventricle; method in brief: as §1
Cavia porcellus [8] = species: Cavia porcellus; assay: Inhibitory activity against atrial rate in isolated Guinea pig right atrea at 0.1 mg/mL concentration; format: functional, Cardiac atrium
Method in brief: (§2)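 Right atria from male Hartley guinea pigs (450–550 g), loaded at 0.5 g, in Tyrode's solution at 37 °C gassed with 95% O2/5% CO2. Equilibrated at least 30 min until rate stable within 5 beats/min; spontaneous rate and contractile force recorded on polygraph after compound addition.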

Cavia porcellus [9] = species: Cavia porcellus; assay: Inhibitory activity against atrial rate in isolated Guinea pig right atrea at 0.3 mg/mL concentration; format: functional, Cardiac atrium; method in brief: as §2
Rattus norvegicus [10] = assay: Antiarrhythmic activity against anesthetized rats after peroral administration; format: functional, Heart; method in brief: as §1
Rattus norvegicus [11] = assay: Change in arterial blood pressure was measured at 10 mg/kg dose(iv) in anesthetized rats; format: functional, Artery
Method in brief: (§3)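 Male Wistar rats, pentobarbital 60 mg/kg ip, supine. Compound suspended in saline with 1% olive oil and 1% Tween 80, injected via femoral vein. Femoral arterial pressure monitored 10 min after injection; change in mmHg, mean ± SE, n = 3–4.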

Cavia porcellus [12] = species: Cavia porcellus; assay: Inhibitory activity against atrial contractility in isolated Guinea pig right atrea at 0.03 mg/mL concentration; format: functional, Cardiac atrium; method in brief: as §2
Cavia porcellus [13] = species: Cavia porcellus; assay: Inhibitory activity against atrial rate in isolated Guinea pig right atrea at 0.03 mg/mL concentration; format: functional, Cardiac atrium; method in brief: as §2
Rattus norvegicus [14] = assay: Change in heart rate was measured at 30 mg/kg dose(iv) in anesthetized rats; format: functional
Method in brief: (§4)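 Anesthetized male Wistar rats (pentobarbital 60 mg/kg ip); compound in saline/1% olive oil/1% Tween 80 given by femoral vein. Lead II ECG recorded and heart rate read by beat-to-beat tachograph for 10 min after dosing; change in beats/min, mean ± SE, n = 3–4.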

Rattus norvegicus [15] = assay: Antiarrhythmic activity against anesthetized rats after intravenous administration; format: functional, Heart
Rattus norvegicus [16] = assay: Effect (1 mg/kg, iv) on coronary reperfusion-induced arrhythmias was assessed in anesthetized rats.(Intervals of ventricular tachycardia (VT)+ventricular fibrillation (VF) within 600 s; format: functional, Cardiac ventricle
Rattus norvegicus [17] = assay: Change in arterial blood pressure was measured at 30 mg/kg dose(iv) in anesthetized rats; format: functional, Artery; method in brief: as §3
Cavia porcellus [18] = species: Cavia porcellus; assay: Inhibitory activity against atrial contractility in isolated Guinea pig right atrea at 0.3 mg/mL concentration; format: functional, Cardiac atrium; method in brief: as §2
Rattus norvegicus [19] = assay: Change in heart rate was measured at 10 mg/kg dose(iv) in anesthetized rats; format: functional; method in brief: as §4
Rattus norvegicus [20] = assay: Effect (100 mg/kg, po) on coronary reperfusion-induced arrhythmias was assessed in anesthetized rats.(Intervals of ventricular tachycardia (VT)+ventricular fibrillation (VF) within 600 s.; format: functional, Cardiac ventricle; method in brief: as §1
Cavia porcellus [21] = species: Cavia porcellus; assay: Inhibitory activity against atrial contractility in isolated Guinea pig right atrea at 0.1 mg/mL concentration; format: functional, Cardiac atrium; method in brief: as §2
Rattus norvegicus [22] = assay: Effect (30 mg/kg, iv) on coronary reperfusion-induced arrhythmias was assessed in anesthetized rats. (Intervals of ventricular tachycardia (VT)+ventricular fibrillation (VF) within 600 s.; format: functional, Cardiac ventricle

SMILES	Arrhythmias times (Rattus norvegicus [1])	inhibition (Rattus norvegicus [2]) [%]	Inhibition (Rattus norvegicus [3]) [%]	Arrhythmias times (Rattus norvegicus [4])	further results
CCCCCCCCCCCCCCOC1=C(O)C(=O)OC1C(O)CO (stereo not given)	352	78	40.7		
CCCCCCCCCCCCCCCCCCOC(=O)COC1=C(O)C(=O)OC1C(O)CO (stereo not given)		30		413	
CCCCCCCCCCCCCCCCC(=O)COC1=C(O)C(=O)OC1C(O)CO (stereo not given)	521	43			
O=C1OC(C(O)CO)C(OCC(=O)c2ccccc2)=C1O (stereo not given)		1		429	
CCCCCCCCCCCCOC1=C(O)C(=O)OC1C(O)CO (stereo not given)		91	38.7		Arrhythmias times (Rattus norvegicus [5]): 49
CCCCCCCCCCCC1OCC(C2OC(=O)C(O)=C2OCC(C)=O)O1 (stereo not given)	478	44			
CCCCCCCCCCCCC(=O)COC1=C(O)C(=O)OC1C(O)CO (stereo not given)		85	6.3		Arrhythmias times (Rattus norvegicus [6]): 313.3; Arrhythmias times (Rattus norvegicus [7]): 378.2; Inhibition (Cavia porcellus [8]): 14.6%; Inhibition (Cavia porcellus [9]): 13%; Efficacy (Rattus norvegicus [10]): >30 mg/kg; Delta blood pressure (Rattus norvegicus [11]): -5 mmHg; Inhibition (Cavia porcellus [12]): 25%; Inhibition (Cavia porcellus [13]): 12.9%; Delta heart rate (Rattus norvegicus [14]): -35 beats min-1; Efficacy (Rattus norvegicus [15]): >1 mg/kg; Arrhythmias times (Rattus norvegicus [16]): 185; Delta blood pressure (Rattus norvegicus [17]): -17.7 mmHg; Inhibition (Cavia porcellus [18]): 41.3%; Delta heart rate (Rattus norvegicus [19]): -8.3 beats min-1; Arrhythmias times (Rattus norvegicus [20]): 85.4; Inhibition (Cavia porcellus [21]): 30.2%
CCOC1=C(O)C(=O)OC1C(O)CO (stereo not given)		2			Arrhythmias times (Rattus norvegicus [22]): 591
CCCCCCCCCCCCCCC(=O)COC1=C(O)C(=O)OC1C(O)CO (stereo not given)		65	36.8	445	
CCCCCCCCCCCCCCCCCCOC1=C(O)C(=O)OC1C(O)CO (stereo not given)		45	53.3	447	
